The RNAGym collection of RNA variant scans (doi:10.1038/nmeth.2970)

B1: NELF-E aptamer (parent)
chain: CCCAACGACUGCCGAGCGAGAUUACGCUUGAGCGCCCCACUGAGGAUGCCCACGGGCGAUUGGGGCACGG

Variants of: B1
Experiment: HiTS-RAP
Settings: with NELF-E (Drosophila)
Summary of the method: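 Aptamer DNA templates bearing a T7 promoter and a ter site were sequenced on an Illumina GAIIx flowcell. T7 RNA polymerase then transcribed them in situ, and GST-Tus halted transcription over 30 minutes at 37°C. After a 30-minute room-temperature equilibration with NELF-E-mOrange at 0.064 to 1000 nM in HEPES binding buffer, clusters were imaged, using only the first binding curve. Intensities normalised to sequencing intensity were averaged per sequence and fitted with weighted Hill fits to give Kd, retaining only fits whose variance stayed under 1,000,000.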

Variant | Kd
CCCAACGACUGCCGAGCGAGAUUACGCUUGAGCGCCCCUCAGAGGAUGCCCACGGGCGAUUGGGGCACGG | 109 nM
CCCAACGACUGCCGAGCGAGAUUACGCUUGAGCGCCCCACUGAGGAUGCCCCCGGGCGAUUGGGGCACGG | 5.64 nM
CCCAACGACUGCCGAGCGAGAUUACGCUGGAGCGUCCCACUGAGGAUGCCCACGGGCGAUUGGGGCACGG | 17.1 nM
CCCAACGACGGCAGAGCGAGAUUACGCUUGAGCGCCCCACUGAGGAUGCCCACGGGCGAUUGGGGCACGG | 5.77 nM
CCCAACGACUGCCGAGCGAGAUUACGCUUGAGCGCCCCACGGAGGAUGCCCACGGGCGAUUGAGGCACGG | 16.8 nM
CCCUACGACUGCCGAGCGAGAUUACGCUUGAGCACCCCACUGAGGAUGCCCACGGGCGAUUGGGGCACGG | 6.2 nM
CCCAACUACUGCCGAGUGAGAUUACGCUUGAGCGCCCCACUGAGGAUGCCCACGGGCGAUUGGGGCACGG | 6.16 nM
CCCAACGAGUGCCGAGCGAGAUUACGCUUGAGCGCCCUACUGAGGAUGCCCACGGGCGAUUGGGGCACGG | 8.24 nM
CCCAACGACUGCCGAGCGAGAUUACGCUUGAGCGCCCCACGGAGGAUGCCCACAGGCGAUUGGGGCACGG | 18.1 nM
CCCAACGACUGCCGAGCGAAAUUACGCUUGAGCGCCCCACUGAGGAUGCCCACGGGCGAUUGGGGCACGG | 5.25 nM
CCCAACGACUGCCGAGCGAUAUUACGCUUGGGCGCCCCACUGAGGAUGCCCACGGGCGAUUGGGGCACGG | 8.41 nM
CCCAAAGACUGCCGAGCGAGAUUACGCUUGAGCGCCCCACUGAGGAUGCCCACGGGCGAUUGGGGCACGG | 6.13 nM
CCCAAGGACUGCCAAGCGAGAUUACGCUUGAGCGCCCCACUGAGGAUGCCCACGGGCGAUUGGGGCACGG | 5.15 nM
CCCAGCGACUGCCGAGCGAGAUUGCGCUUGAGCGCCCCACUGAGGAUGCCCACGGGCGAUUGGGGCACGG | 6.27 nM
CCCAACGACUGGCGAGCGAGAUCACGCUUGAGCGCCCCACUGAGGAUGCCCACGGGCGAUUGGGGCACGG | 3.97 nM
CCCAACGACUGCCGAGCGAGAUGACGCUUGAGCGCCGCACUGAGGAUGCCCACGGGCGAUUGGGGCACGG | 7.9 nM
CCCAACGACGGCCGAGCGAGAUUACGCUUGAGCGCCCCACUGAGGAUGCCCACGGGCGAUUCGGGCACGG | 67.3 nM
CCCAUCGACGGCCGAGCGAGAUUACGCUUGAGCGCCCCACUGAGGAUGCCCACGGGCGAUUGGGGCACGG | 5.49 nM
CCCAAUGACUGCCGAGCGAGAUUACGCUGGAGCGCCCCACUGAGGAUGCCCACGGGCGAUUGGGGCACGG | 5.8 nM
CCCAACGACUACCGAGCGAUAUUACGCUUGAGCGCCCCACUGAGGAUGCCCACGGGCGAUUGGGGCACGG | 8.59 nM

Variant | Kd
CCCAACGAUUGCCGAGCGAGAUUACGCUUGAGCGCCCCACGGAGGAUGCCCACGGGCGAUUGGGGCACGG | 5.98 nM
CCCAACGACUACUGAGCGAGAUUACGCUUGAGCGCCCCACUGAGGAUGCCCACGGGCGAUUGGGGCACGG | 5.33 nM
CCCAAGGACUGCCGAGCGAGAUUACGCUUGAGCGCCCCACUGAGGAUGCCCACGGGCGAUUGGGGAACGG | 5.34 nM
CCCAUCGACUGCCGAGCGAGAUUACGCUUGGGCGCCCCACUGAGGAUGCCCACGGGCGAUUGGGGCACGG | 7.03 nM
CCCAACGACUGCCGUGCGAGAUUACGCUUGAGCGCCCCACUGAGGAUGCCCACGGGCGAUUGGGGCGCGG | 4.18 nM
CCCAACGGCUGCCGAGCGAGAUUACGCUUGAGCGCCCCACUGAGGAUGCCCACGGGCGUUUGGGGCACGG | 57.1 nM
CCCAACGACUGCCGAGCGAAGUUACGCUUGAGCGCCCCACUGAGGAUGCCCACGGGCGAUUGGGGCACGG | 7.05 nM
CCCAACGACGGCCGAGCGAGAAUACGCUUGAGCGCCCCACUGAGGAUGCCCACGGGCGAUUGGGGCACGG | 5.58 nM
CCCAACGACUGCCGAGCGAGAUUACGCUUGAGCGCCCCAUUGAGGAUGCCCACGGGCGAUUGGGGCACGG | 56.6 nM
CCCAACGACUGCCGAGCGAGAUGACGCCUGAGCGCCCCACUGAGGAUGCCCACGGGCGAUUGGGGCACGG | 9 nM
CCCAUAGACUGCCGAGCGAGAUUACGCUUGAGCGCCCCACUGAGGAUGCCCACGGGCGAUUGGGGCACGG | 7.45 nM
CCCAACGUCUGCCGAGCGAGAUUACGCUUGAGCGCCCCACGGAGGAUGCCCACGGGCGAUUGGGGCACGG | 6.19 nM
CCCAAGGACUGCCGAGCGAUAUUACGCUUGAGCGCCCCACUGAGGAUGCCCACGGGCGAUUGGGGCACGG | 6.34 nM
CCCGACGACUGCCGAGCGAGAUUACGCUUGGGCGCCCCACUGAGGAUGCCCACGGGCGAUUGGGGCACGG | 7.17 nM
CCCAACGACUGCCGAGCGAGAUUACGCUUGAGCGCCCCACUGAGGAUGCCCACGGGCGAUCGGGGCACGG | 63.7 nM
CCCAACGACUGCCGAGCGAGAUUGCGCUUGAGCACCCCACUGAGGAUGCCCACGGGCGAUUGGGGCACGG | 8.56 nM
CCCAAGGACUGCCGAGCGAGAUUACGCUUGAGCGCCCCACUGAGGAUGCCCACGGGCGACUGGGGCACGG | 10.3 nM
CCCAACGACUGCCGAGCGAGAUUACGCUUGAGCGCCCCACUGAGGAUGCCCAGUGGCGAUUGGGGCACGG | 4.24 nM
CCCAACGACUGCUGAGCGAGAUUACGCUGGAGCGCCCCACUGAGGAUGCCCACGGGCGAUUGGGGCACGG | 5.14 nM
